In the library only some 2.7% were active in any assay of this set; here they are far more common.
NadD inh: inhibitors of S. aureus NadD, primary screen, biochemical, colorimetric, uHTS. Nicotinate-nucleotide adenylyltransferase NadD (Staphylococcus aureus N315). purified NadD enzyme, colorimetric absorbance read-out. inhibition, % at 20 µM. 360,000 compounds, 0.78% hits. AID 602399, 2012; in the data active = inhibition above about 26%
CSN inh: inhibitors of CSN-mediated cullin deneddylation, primary screen, biochemical, fluorescence polarization, uHTS; inhibition, % at 12.5 µM; Purified CSN, SCF-Nedd8-OG deneddylation; 360,000 compounds, 0.38% hits; COP9 signalosome complex subunit 5 (Homo sapiens), Q92905;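 active = pattern-corrected inhibition above about 35%, with an unprinted fluorescence ratio check between 0.5 and 1.5, limit read from the data, passing the limit was not always enough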;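 also: 0% = enzyme with substrate and 100% = substrate without enzyme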
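Schedule: reaction 90 min, room temperature / Assay system: HEK293T-derived human Csn5 enzyme / Input: Csn5 at 0.24 nM final / Measure: inhibition of Csn5 cleavage, % / Control set: substrate-only high control, full reaction low control / Technique: fluorescence polarization of the substrate / Buffer or medium: Tris/NaCl/DTT buffer, pH 7.5 / Reagent: SCFSkp2-Nedd8OG substrate at 10 nM final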
TPT1 inhibitor: Candida albicans TPT1 enzyme inhibitors, primary screen, biochemical, fluorescence polarization. tRNA 2'-phosphotransferase TPT1 (Candida albicans SC5314). recombinant caTPT1, FP RNA substrate dephosphorylation. inhibition, % at 5 µM. 300,000 compounds, 0.81% hits;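 active = inhibition above the mean of all tested compounds plus 3 SD, set per screening campaign, cut at about 24% in these data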;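 also: plate controls were DMSO alone for no effect and ferristatin control at 100 nM for full effect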
HNF4A DNA FP: change in binding of human HNF4A to DNA, primary screen, biochemical, fluorescence polarization, FITC-DNA | Hepatocyte nuclear factor 4-alpha (Homo sapiens), P41235 | 1 h | activity change, % at 10 µM | 360,000 compounds, 0.3% hits | AID 1224865, 2016; in the data active = activity change above about 30%, passing the limit was not always enough
PP1 counter: PP1-alpha phosphatase inhibitors, primary screen, counter-screen for PP5 inhibitor project, biochemical, fluorescence, OMFP substrate, single point; purified PP1alpha; AID 2235, 2010; inhibition, % at 6.7 µM; Serine/threonine-protein phosphatase PP1-alpha catalytic subunit (Homo sapiens), P62136; 320,000 compounds, 0.9% hits;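 active = inhibition above the mean inhibition of all tested compounds plus 3 SD, computed separately for each screening campaign, cut at about 15% in these data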
Target sequence (P62136 whole entry, looked up): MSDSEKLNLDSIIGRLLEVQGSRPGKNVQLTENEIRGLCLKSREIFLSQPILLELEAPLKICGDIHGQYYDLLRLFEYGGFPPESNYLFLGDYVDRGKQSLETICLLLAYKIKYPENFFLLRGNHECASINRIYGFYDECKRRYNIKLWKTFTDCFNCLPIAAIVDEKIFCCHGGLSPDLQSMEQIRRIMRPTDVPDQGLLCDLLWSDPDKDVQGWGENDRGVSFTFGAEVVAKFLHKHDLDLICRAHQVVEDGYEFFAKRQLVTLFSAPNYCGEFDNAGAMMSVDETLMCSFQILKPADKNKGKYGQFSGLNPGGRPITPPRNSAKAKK
Rpn11 inh: Rpn11 (PSMD14) deubiquitinase inhibitors, primary screen, biochemical, fluorescence polarization, uHTS; 26S proteasome non-ATPase regulatory subunit 14 (Homo sapiens), O00487; human 26S proteasome, Ub4-pepOG fluorescence polarization; 20S core pre-blocked with epoxomicin; 360,000 compounds, 0.59% hits; AID 588493, 2011; inhibition, % at 20 µM;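 active = inhibition at 20 µM, scaled to each plate's controls, above about 33%, limit read from the data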
Target sequence (O00487 whole entry, looked up): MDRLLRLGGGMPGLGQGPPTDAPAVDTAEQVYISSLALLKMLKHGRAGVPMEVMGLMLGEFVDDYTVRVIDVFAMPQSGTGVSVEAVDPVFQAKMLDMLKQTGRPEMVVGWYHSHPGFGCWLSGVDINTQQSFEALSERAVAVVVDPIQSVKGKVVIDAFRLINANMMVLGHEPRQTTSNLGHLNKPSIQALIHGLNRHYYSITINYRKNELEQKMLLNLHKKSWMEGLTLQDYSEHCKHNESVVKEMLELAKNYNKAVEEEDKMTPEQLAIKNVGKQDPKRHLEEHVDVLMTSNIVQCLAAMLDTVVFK
NadD inh conf: inhibitors of S. aureus NadD, confirmation, biochemical, colorimetric, single concentration; shares compounds with NadD inh; inhibition, % at 20 µM; purified S. aureus NadD, colorimetric enzyme assay; 2,000 compounds, 13% hits; in the data active = inhibition mostly above about 42%, no sharp cut-off; inactive = mostly below about 42%
* = called active by the depositor; · = no result shown; ! = not confirmed by another sample.

SMILES	NadD inh	CSN inh	TPT1 inhibitor	HNF4A DNA FP	PP1 counter	Rpn11 inh	NadD inh conf
COc1ccccc1-c1cc2nc(-c3ccccc3)cc(N3CCN(C(=O)c4ccco4)CC3)n2n1	41.4*	1.9	·	-2.4	·	-0.4	31.4
OC[C@@H]1CN(Cc2ccc(F)cc2)C[C@H](n2cnc3c(N4CCOCC4)ncnc32)O1	-0.5	-3.7	·	0.9	·	-2.1	·
CCOC(=O)c1cc2c(=O)n3ccccc3nc2n(Cc2ccco2)c1=NC(=O)c1cccc(OC)c1	44.8*	-4.9	4.6	-15.5	1.3	22.9	7.9
COc1cc(/C=C2/C(=O)NN(c3ccc(Cl)c(Cl)c3)C2=O)cc([N+](=O)[O-])c1O	9.7	2.7	12.8	-2.5	10.2	12.0	·
Cc1ccc(NS(=O)(=O)c2cc([N+](=O)[O-])ccc2NNC(=S)Nc2cc(C)ccc2C)c(C)c1	46.5*	7.2	8.3	13.7	2.8	29.8	40.6
CC(CCC(=O)NN)C1CCC2C3CCC4CC(O)CCC4(C)C3CCC12C (centres undefined)	37.9*	12.9	·	3.5	·	14.1	6.3
COCCCNC(=O)CSc1ccsc1[N+](=O)[O-]	-0.8	1.1	-0.5	-2.5	-1.5	-9.3	·
O=C1C(=O)N(c2ccccc2)C(c2ccccc2[N+](=O)[O-])/C1=C(\O)c1ccccc1 (centres undefined)	2.1	1.5	-4.0	-5.3	-0.3	-1.8	·
COc1ccc(/C=C(\C#N)C(=O)OCC(=O)Nc2ccc(-c3nc4ccc(C)cc4s3)cc2)cc1	29.2*	-0.3	-1.6	14.6	-3.2	·	5.7
CCOc1ccc(S(=O)(=O)N2CCN(S(=O)(=O)c3ccc(C(C)=O)cc3)CC2)cc1	0.9	-0.9	-0.5	1.8	6.1	0.4	·
O=c1[nH]c2ccc(Cl)cc2c(-c2ccccc2)c1SC(=S)N1CCCCC1	37.1*	4.6	-3.4	-3.2	11.2	30.7	6.6
Cc1cccc(C(=O)NCCC(=O)NCc2ccccc2Cl)c1	-5.5	2.7	·	2.4	-2.0	0.2	·
CCN(CC)C(=O)C1=C(C)N(CCCN2CCCC2=O)C(=O)C(CC(=O)NC(c2ccccc2)c2ccccc2)C1 (centres undefined)	-2.6	-5.4	·	-0.5	·	0.8	·
CC(C)[C@H](NC(=O)N1CCn2c1nc1ccccc12)C(=O)NCC1CCCO1 (some centres undefined)	-2.1	-2.2	3.1	-2.8	-4.1	-4.4	·
Cc1ccc(C2NC(=O)c3c(sc4c3CCN(C)C4)N2)o1 (centres undefined)	-6.2	23.3	-0.3	-10.4	-3.8	-10.0	·
Cc1onc(-c2ccccc2)c1C(=O)NC(=S)Nc1sc2c(c1C#N)CCC(C)C2 (centres undefined)	36.2*	4.0	2.7	2.4	-1.6	6.5	-1.0
Cc1ccc(CN2C(=O)C(CC(C)C)Nc3ncnc(N4CCN(c5ccccn5)CC4)c32)cc1 (centres undefined)	6.7	0.0	0.9	-2.7	6.8	-9.1	·
Cc1cc(=O)oc2c(CN3CCCC3)c(O)c(Cl)cc12	-1.6	-2.5	-8.5	-3.4	-0.4	-21.0	·
Cn1c2ccccc2c(=O)c2ccc(C#Cc3ccc(N)cc3)cc21	50.6*	6.4	13.9	19.3	8.8	·	43.8
Cc1cc(C)c2nc(NC(=O)c3cccc(S(=O)(=O)N4CCc5ccccc54)c3)sc2c1	44.1*	-1.7	0.9	8.3	0.2	15.2	0.2
CCc1cccc2c(/C=N/NC(=O)c3cccc(S(=O)(=O)Nc4ccccc4Cl)c3)c[nH]c12	32.0*	1.4	-3.1	0.8	1.8	5.0	52.5*
COc1cccc2sc(NNC(=O)COc3ccccc3)nc12	15.3	5.8	-2.7	4.0	1.4	-0.6	·
O=C(COc1ncnc2sccc12)Nc1ccc(F)cc1F	30.1*	1.7	7.0	2.8	-0.7	7.5	8.9
O=C(NCCc1ccc(F)cc1)c1cccc2c1C(=O)c1ccc(N3CCC(Cc4ccccc4)CC3)cc1S2(=O)=O	27.5*	-5.5	·	-62.2	·	-44.1	4.8
COc1ccc(CN(C(=O)c2ccco2)c2ccc(Br)cc2)cc1OC	-1.9	0.7	-1.3	-0.2	-4.9	-4.1	·
SMILES	NadD inh	CSN inh	TPT1 inhibitor	HNF4A DNA FP	PP1 counter	Rpn11 inh	NadD inh conf
Cc1ccc(C)c(S(=O)(=O)N2CCN(C(=O)/C=C/c3ccco3)CC2)c1	34.9*	22.9	·	0.0	5.3	15.5	23.7
CSc1nc(NCc2ccco2)c2sc3nc(C(C)C)c4c(c3c2n1)CC(C)(C)OC4	15.8	9.2	-2.3	6.0	3.9	17.6	·
CCCc1cc(=O)[nH]c(SCC(=O)Nc2sc3c(c2C#N)CCC(C)C3)n1 (centres undefined)	27.7*	6.6	7.0	4.5	2.5	23.9	45.3
CNC(=O)COc1ncnc2sccc12	5.4	-4.3	·	0.8	·	-0.2	·
O=C(/C=C/Nc1ccc(S(=O)(=O)Nc2ncccn2)cc1)c1ccc(Cl)c(Cl)c1	39.8*	11.5	3.9	5.1	-1.2	53.6*	3.4
Cc1ccc(N2C(=O)C3N=NN(CC(=O)N4N=C(c5ccccc5)CC4c4ccccc4)C3C2=O)cc1 (centres undefined)	43.0*	6.2	1.5	-0.9	4.6	17.5	31.4
Cc1cc2nc(/N=C(\N)NC(=O)N3c4ccccc4Sc4ccccc43)nc(C)c2cc1C	26.7*!	1.0	0.5	3.2	-1.7	18.3	7.5
CCOC(=O)N1CCC(c2cc(=O)n3[nH]cc(C(=O)OC)c3n2)CC1	4.2	0.1	-3.9	3.0	-0.4	1.9	·
CCc1cc2c(cc3c(=O)n(CC(=O)NCCCN4CCCCCC4)nc(CC)n32)s1	31.1*	1.4	-0.2	-3.1	2.8	13.7	-13.1
CCOC(=O)N1CCC2(CC1)C(C#N)=C(N)Oc1c2sc2nc(C)cc(C)c12	2.2	-3.5	2.3	-1.5	0.5	1.6	·
